Insulin prom up – MIN6 insulin promoter up-regulation; MIN6 insulin promoter-GFP reporter, high-content imaging; stronger effect = higher value; 190,000 tested, 0.3% active; AID 1625; z-score at 5 µM;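 active = z-score above 3 at 5 µM with at least 500 cells counted in the well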
Autophagy mod – autophagy modulation, high-content screen. MEF GFP-LC3 puncta imaging; test concentration mostly 10 µM. calls only at 10 µM (by protocol). 190,000 tested, 0.98% active. AID 463193;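 active = percentage of spot-positive cells more than 3 SD above its plate mean, without a fluorescence outlier flag or 80% toxicity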
MT stabilize HCS – microtubule stabilization, imaging screen | AID 2205 | HeLa tubulin immunostaining HCS, 24 h; share of cells brighter than vehicle mean+2SD | 200,000 tested, 0.83% active | % tubulin-high responders, % at 10 µM;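 active = plate Z-score above 3 for both tubulin-high and condensed-nucleus cell shares, with cell loss under 80%, at 10 µM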;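 also: anti alpha tubulin signal scored within the nucleus-defined area of each cell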
b-catenin transl – modulators of beta-catenin nuclear translocation; 190,000 tested, 0.3% active; HeLa beta-catenin nuclear translocation, immunofluorescence imaging; nuclear translocation activity, % at 5 µM;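 active = nuclear translocation activity above 50% at 5 µM, with a well cell count of 50 or more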;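 also: per-cell ratio of nuclear to cytoplasmic median beta-catenin stain intensity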
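System: HeLa cells, endogenous beta-catenin; compound dosing: 5 µM primary single dose, 0.1% DMSO, 0.02–20 µM confirmation series; incubation: 24 h compound exposure at 37°C, 5% CO2; signal: beta-catenin immunofluorescence imaging with DAPI; evaluation: % activation, nuclear-to-cytoplasmic median beta-catenin signal ratio per cell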
Dynein cargo inh – dynein cargo transport inhibition. 3617.4 mouse cells, GR-EGFP nuclear translocation imaging; test concentration mostly 20 µM; stimulated with dexamethasone, 1 µM; stronger effect = lower value. z-score, hits read low. 220,000 tested, 0.47% active;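 active = plate z-score of nuclear minus cytoplasmic receptor signal below a set negative limit, without overly bright fluorescence or cell loss, cut at about -3.5 in these data, passing the limit was not always enough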;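 also: z-score of nuclear minus cytoplasmic ring GR-EGFP intensity difference per well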
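Buffer or medium – tet-free medium with charcoal-stripped serum · Signal – automated 10x imaging of fixed Hoechst-stained cells · Also added – dexamethasone agonist, 1.0 µM final, for 30 min · Incubation – induction 48 h, compound 1 h, agonist 30 min · Read-out – GR-EGFP nuclear translocation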
Numbers stand for hits; n = inactive; u = inconclusive; x = no result given; + = active, no number. Compounds with a hit are over-represented: about 2.3% of the library has one in this group of screens.

SMILES | Insulin prom up | Autophagy mod | MT stabilize HCS | b-catenin transl | Dynein cargo inh
CCOC(=O)c1[nH]c(C(=O)O)c(OC(=O)CC)c1C | n | x | x | n | n
CCN1/C(=C/c2ccc3cc(C)ccc3[n+]2C)Sc2ccc3sccc3c21 | u | + | 77 | x | n
CCOc1ncccc1C(=O)OCc1ccc(C(=O)OC)cc1 | n | n | 18.4 | 67.9 | n
Cc1[nH]c2ccccc2c1/C=N/NC(=O)c1cc(C(C)C)[nH]n1 | n | x | x | n | n
CN(C)CCCN(C(=O)/C=C/c1cccs1)c1nc2ccc(F)cc2s1 | u | n | n | n | n
Cc1ccc(C2Nc3ccccc3C(=O)N2Cc2ccco2)cc1 (centres undefined) | n | n | 18 | n | n
CCn1c(SCC(=O)Nc2nc(-c3ccc(C)cc3)cs2)nnc1-c1ccccc1 | n | n | n | x | n
Cc1ccc(C(=O)CSc2nnc3c4ccccc4nc(C(C)(C)C)n23)cc1 | n | n | 26 | n | n
Cc1ccc2cc(C#N)c(SCc3nnc(-c4ccccc4[N+](=O)[O-])o3)nc2c1 | n | + | n | n | n
CCn1c(=O)cc(SCC(=O)NCCCN2CCN(c3ccccc3F)CC2)c2ccccc21 | n | + | n | n | n
CC(=O)Cc1cc2cc([N+](=O)[O-])ccc2oc1=O | n | x | x | n | n
Cc1cc(C)c(C(=O)O)c(CC(C)(C)C(=O)O)c1 | 3.1 | x | x | n | n
O=C(Nc1ccccc1F)Nc1ccccc1N1CCCCC1 | n | x | x | n | n
CCOc1ccc(N=C2NC(=O)S/C2=C\c2ccc(N(C)C)cc2)cc1 | n | + | n | n | n
CCOc1ccc(/C=C2/SC(=O)NC2=S)cc1 | n | n | n | n | n
COc1ccc(-c2nc(Cn3c(SCc4cccc(F)c4)nc4ccncc43)c(C)o2)cc1OC | n | + | n | n | n
CCC(C)Sc1cc(C(F)(F)F)c(C(=O)Nc2ccc(Cl)cc2)cn1 (centres undefined) | n | x | x | n | n
O=C(CCn1cnc2ccccc21)N=Nc1c(O)[nH]c2ccccc12 | n | x | x | n | n
COc1ccc(C2C(Oc3ccccc3)C(=O)N2c2cc(C)ccc2C)cc1OC (centres undefined) | x | n | n | x | n
COc1ccc(-c2nc(NC(=O)CCNC(=O)c3ccco3)sc2C)cc1 | n | n | n | n | n
CCOC(=O)c1ccc(NC(=O)COc2ccc(S(=O)(=O)NC(C)CC)cc2)cc1 (centres undefined) | 3.1 | n | n | n | n
Cc1cc(C)c(C)c(S(=O)(=O)N2CCCCC2C(=O)O)c1C (centres undefined) | n | n | n | n | n
COc1cccc(-n2c(SCC(=O)Nc3cc(C)on3)nc3ccccc3c2=O)c1 | n | n | n | n | n
COc1ccc(/C=C/C(=O)Oc2cccc(/C=N/NC(=O)Cc3ccc(Br)cc3)c2)cc1 | n | x | x | n | n
O=c1[nH]c(SCc2ccc(Cl)cc2)nc2ccccc12 | n | n | n | n | n
SMILES | Insulin prom up | Autophagy mod | MT stabilize HCS | b-catenin transl | Dynein cargo inh
COc1ccc(-n2c(=O)c(NC(=O)c3ccccc3)c3n(c2=S)CCCCC3)cc1 | n | + | n | n | n
Cc1cc(/C=C2\NC(=S)N(C)C2=O)ccc1N1CCCC1 | x | + | n | n | n
CCOC(=O)c1nc(C)sc1-c1ccnn1S(=O)(=O)c1ccc(C)cc1 | n | x | x | n | n
O=C(c1cnn2c(C(F)(F)F)cc(-c3ccc4c(c3)OCO4)nc12)N1CCCCC1 | n | n | n | n | n
Cc1cc(NC(=O)CSc2nc(-c3ccco3)cc(C(F)(F)F)n2)n(-c2ccccc2)n1 | n | n | 44 | n | n
CCNC(=S)N/N=C(\C)c1ccc(N2CCOCC2)cc1 | n | + | n | n | n
C/C(CS(=O)(=O)c1ccccc1)=N\O | n | n | n | n | n
CC(C)(C)c1cc(C(=O)C[n+]2ccc(C(=O)NCCCO)cc2)cc(C(C)(C)C)c1O | n | x | x | n | n
CC(=O)OCc1cc(-c2nc3ccccc3[nH]c2=O)nn1-c1ccc(Cl)cc1 | n | x | x | n | n
CCN(CC)CC(=O)Nc1ccc2c(c1)Nc1ccccc1CC2 | n | n | 31 | n | n
CC(/C=N/NC(=O)c1cc(-c2cccnc2)nc2c1c(C)nn2-c1ccccc1)=C\c1ccccc1 | n | + | n | n | n
Cc1ccc(Nc2ncc3c(n2)CC(C)(C)CC3=O)cc1 | n | n | n | n | n
COc1ccc(NC(=O)C(=S)N2CCCC2)cc1 | n | n | n | n | n
O=C(CN1CCN(Cc2ccccc2)CC1)NC(=O)NCc1ccco1 | n | n | n | n | n
NC(=O)N=Nc1c(O)[nH]c2ccc([N+](=O)[O-])cc12 | n | x | x | n | n
O=C(Nc1ccc(Cl)cc1)/C(=C/c1ccc([N+](=O)[O-])cc1)c1nc2ccccc2s1 | n | n | 36.5 | n | n
OCCNCC(O)Cn1ccc2ccccc21 (centres undefined) | n | n | n | x | n
Cn1cnc([N+](=O)[O-])c1SCC(O)CN1CCCCC1 (centres undefined) | n | + | n | n | n
O=Cc1cc2ccccc2nc1SCc1ccc(Cl)c(Cl)c1 | u | n | 17.8 | n | n
COc1ccc(OC)c(C2C3CN(C(C)C)CC=C3C(C#N)=C(N)C2(C#N)C#N)c1 (centres undefined) | 17.1 | + | n | n | n
CN1/C(=C/C(=O)c2ccc(Cl)cc2)Sc2cc3c(cc21)OCO3 | n | + | n | n | n
Cc1ccc2nc(/C(C#N)=C/c3ccc(-c4cccc([N+](=O)[O-])c4)o3)[nH]c2c1 | n | + | n | n | n
CC(CSc1nnnn1-c1ccccc1)Cn1c(N2CCCC2)nc2c1c(=O)[nH]c(=O)n2C (centres undefined) | n | + | n | n | n
COc1ccc(NC(=O)N(Cc2cc3ccc(OC)cc3[nH]c2=O)CC2CCCO2)cc1 (centres undefined) | n | n | 13 | n | n
O=C(CSc1ccc(-c2ccccc2)nn1)c1cccs1 | n | + | n | n | n
SMILES | Insulin prom up | Autophagy mod | MT stabilize HCS | b-catenin transl | Dynein cargo inh
COc1cc([N+](=O)[O-])ccc1-c1ccc(/C=N/NC(N)=O)o1 | 3.33 | x | x | n | n
Cc1csc2c(=O)sc(NC(=O)c3cccs3)nc12 | n | x | x | n | n
CCOC(=O)c1c(-c2ccc(F)cc2)csc1/N=C/N(C)C | n | n | n | n | n
NCC12CC3CC(C1)CC(CN)(C3)C2 | 3.09 | n | n | n | n
N#Cc1sc2nc(-c3ccccc3)cc(C(F)(F)F)c2c1N | x | + | n | n | n
CCCN1C(=O)COc2ccc(-c3n[nH]c(=O)c4ccccc34)cc21 | n | n | n | n | n

From PubChem
